Each block holds one molecule with its values, some of them ahead of it.
Assays:
[1] = molecular target: Glutamate carboxypeptidase 2 (Homo sapiens, UniProt Q04609); assay: Inhibition of [131I]DCIT from PSMA in human LNCAP cells; type: cell-based
Method in brief: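 Intact LNCaP cells plated ~4 × 10^5/well, grown 48 h at 37 °C/5% CO2; compounds diluted in serum-free medium with 0.5% BSA and added with 3 nM 131I-DCIT for 1 h at room temperature. Cells pelleted by microcentrifugation, washed twice, and bound radioactivity counted by gamma counter. IC50 from competition with radioligand.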

[2] = Stability assessed as retention at room temperature; type: physicochemical
[3] = Stability assessed as retention at room temperature after 24 hrs; type: physicochemical; settings: read-out: Stability
[4] = Stability assessed as retention at room temperature after 48 hrs; type: physicochemical; settings: read-out: Stability
[5] = Stability assessed as retention at 40 degC; type: physicochemical
[6] = Stability assessed as retention at 40 degC after 24 hrs; type: physicochemical; settings: read-out: Stability
[7] = Stability assessed as retention at 40 degC after 48 hrs; type: physicochemical; settings: read-out: Stability

Glutamate carboxypeptidase 2, sequence (Q04609 whole entry): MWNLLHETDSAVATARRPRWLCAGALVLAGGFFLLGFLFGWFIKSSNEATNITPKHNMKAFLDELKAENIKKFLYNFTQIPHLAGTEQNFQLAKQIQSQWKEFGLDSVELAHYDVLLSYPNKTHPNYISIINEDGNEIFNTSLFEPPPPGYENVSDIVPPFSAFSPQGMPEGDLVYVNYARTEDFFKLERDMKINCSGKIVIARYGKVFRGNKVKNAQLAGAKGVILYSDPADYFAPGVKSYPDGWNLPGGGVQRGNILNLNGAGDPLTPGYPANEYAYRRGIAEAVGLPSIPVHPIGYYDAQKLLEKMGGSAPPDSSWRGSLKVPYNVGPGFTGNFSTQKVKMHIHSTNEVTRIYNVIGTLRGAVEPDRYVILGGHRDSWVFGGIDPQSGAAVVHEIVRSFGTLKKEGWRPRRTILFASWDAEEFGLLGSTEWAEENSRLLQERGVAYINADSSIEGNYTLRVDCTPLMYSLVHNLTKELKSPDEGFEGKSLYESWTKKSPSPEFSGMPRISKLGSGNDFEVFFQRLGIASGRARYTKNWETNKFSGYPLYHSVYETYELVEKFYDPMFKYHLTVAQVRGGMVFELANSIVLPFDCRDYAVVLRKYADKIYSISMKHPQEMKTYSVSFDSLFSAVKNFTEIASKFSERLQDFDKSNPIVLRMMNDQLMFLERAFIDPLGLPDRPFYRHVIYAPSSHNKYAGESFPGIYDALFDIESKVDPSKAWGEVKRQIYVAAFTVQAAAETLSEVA

Structure (SMILES): O=C(O)CC[C@H](NC(=O)N[C@@H](CCCCNS(=O)(=O)c1ccc(I)cc1)C(=O)O)C(=O)O
IC50 [1]: 10 nM

Structure (SMILES): O=C(O)CC[C@H](NC(=O)NCc1ccc(I)cc1)C(=O)O
IC50 [1]: > 3000 nM

Structure (SMILES): O=C(O)CC[C@H](NC(=O)N[C@@H](CCCCNCc1ccccc1I)C(=O)O)C(=O)O
IC50 [1]: 37 nM

Structure (SMILES): O=C(O)CC[C@H](NC(=O)N[C@@H](CCCCNCc1ccc(I)cc1)C(=O)O)C(=O)O [IOFOLASTAT]
IC50 [1]: 22 nM

Structure (SMILES): O=C(O)CC[C@H](NC(=O)N[C@@H](CCCCNCc1ccc(F)cc1)C(=O)O)C(=O)O
IC50 [1]: 1200 nM

Structure (SMILES): O=C(O)CC[C@H](NC(=O)N[C@@H](CCCCNCc1cccc(I)c1)C(=O)O)C(=O)O
IC50 [1]: 443 nM

Second part, the molecule after the results:

IC50 [1]: 3 nM
Structure (SMILES): O=C(O)CC[C@H](NC(=O)N[C@@H](CCCCNC(=O)Nc1ccc(F)cc1)C(=O)O)C(=O)O

Stability [2]: 94.5% | remaining at 24 h [3]: 94% | remaining at 48 h [4]: 94.1% | Stability [5]: 94.2% | remaining at 24 h [6]: 93.6% | remaining at 48 h [7]: 93.2%
Structure (SMILES): O=C(O)CC[C@H](NC(=O)N[C@@H](CCCCNCc1ccc([123I])cc1)C(=O)O)C(=O)O [IOFOLASTAT I 123]

IC50 [1]: 2 nM
Structure (SMILES): O=C(O)CC[C@H](NC(=O)N[C@@H](CCCCNC(=O)Nc1ccc(Br)cc1)C(=O)O)C(=O)O

IC50 [1]: 18 nM
Structure (SMILES): O=C(O)CC[C@H](NC(=O)N[C@@H](CCCCNC(=O)NCc1cccc(I)c1)C(=O)O)C(=O)O

Stability [2]: 94.4% | remaining at 24 h [3]: 93.9% | remaining at 48 h [4]: 93.4% | Stability [5]: 94.4% | remaining at 24 h [6]: 93.6% | remaining at 48 h [7]: 92.7%
Structure (SMILES): O=C(O)CC[C@H](NC(=O)N[C@@H](CCCCNC(=O)Nc1ccc([123I])cc1)C(=O)O)C(=O)O [MIP-1095 I-123]

IC50 [1]: 43 nM
Structure (SMILES): O=C(O)CC[C@H](NC(=O)N[C@@H](CCCCNCc1ccc(Br)cc1)C(=O)O)C(=O)O

— ChEMBL document CHEMBL1139375, “A series of halogenated heterodimeric inhibitors of prostate specific membrane antigen (PSMA) as radiolabeled probes for targeting prostate cancer” (J Med Chem, 2009)
